# Rows were chosen to be rich in hits. Some 3.7% of all compounds tested hit in one or more screens of this group.
# ERAP1 HTS inh: blocks human ERAP1 aminopeptidase activity; recombinant ERAP1, Leu-AMC fluorescence, 60 min; inhibition, % at 10.7 µM; actives 0.15% (n = 340,000); AID 652197;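 active = mean replicate inhibition of at least 30%, or all replicates individually reaching that 30% level; inactive = mean below 30% and not every replicate reaching it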;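 note: 0% = neutral control wells and 100% = L-leucinethiol positive control wells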
# F508del corr: CFTR F508del correction in bronchial cells; CFBE cells, YFP halide quenching; stimulated with forskolin plus potentiator P3; % fluorescence drop versus neutral controls; activity (quench increase), % at 7.58 µM; actives 0.36% (n = 350,000); AID 720511;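 active = mean added fluorescence quench of at least 8% versus neutral control, with both replicates also reaching 8%; inconclusive = only one of the mean or replicate conditions met; inactive = mean below 8% and not both replicates reaching 8%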;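 note: cells transiently co-express mutant CFTR-F508del with the halide-sensitive YFP; corrector assay measuring rescue of mutant channel to the surface after 24 h compound exposure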
# DENV2 CPE: DENV2-induced cell death inhibition; CPE inhibition, % at 9.99 µM; DENV2-infected cells, cytopathic effect rescue, plate reader; actives 1.7% (n = 350,000); AID 651640; in the data active = CPE inhibition above about 20%, passing the limit was not always enough; inconclusive = no clear call, values can overlap the other calls; tested in BHK-21 cells;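 note: 0% = median of neutral control wells and 100% = median of positive control wells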
# E-selectin induc: E-selectin induction on HUVECs | HUVEC E-selectin immunofluorescence imaging; normalized: neutral wells 0, TNF-alpha wells 100 | P16581 | actives 0.37% (n = 260,000) | activation, % at 7.58 µM;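 active = mean E-selectin-positive cell signal at least 10% of the positive control, reached in at least 60% of replicates, without over 20% cell loss; inconclusive = no rule given, readout overlaps actives, possibly toxicity-flagged; inactive = the rest, including those meeting only one limit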
# Target sequence (P16581 whole entry, looked up): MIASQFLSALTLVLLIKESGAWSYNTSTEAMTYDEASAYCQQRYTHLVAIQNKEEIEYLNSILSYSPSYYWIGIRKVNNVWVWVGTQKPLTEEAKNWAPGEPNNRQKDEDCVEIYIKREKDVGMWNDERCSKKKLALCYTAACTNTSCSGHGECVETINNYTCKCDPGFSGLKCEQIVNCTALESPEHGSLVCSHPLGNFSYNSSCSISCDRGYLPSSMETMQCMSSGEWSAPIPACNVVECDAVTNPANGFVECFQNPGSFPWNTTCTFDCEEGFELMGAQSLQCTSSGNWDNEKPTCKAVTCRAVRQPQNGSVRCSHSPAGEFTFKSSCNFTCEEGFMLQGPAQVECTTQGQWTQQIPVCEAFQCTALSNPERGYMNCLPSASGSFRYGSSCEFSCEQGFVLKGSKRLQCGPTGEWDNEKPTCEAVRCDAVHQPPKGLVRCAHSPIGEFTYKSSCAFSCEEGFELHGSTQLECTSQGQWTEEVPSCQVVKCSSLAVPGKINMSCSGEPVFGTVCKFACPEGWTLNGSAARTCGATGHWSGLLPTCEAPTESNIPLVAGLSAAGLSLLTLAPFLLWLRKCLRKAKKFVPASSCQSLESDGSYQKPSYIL
#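 Test system: HUVEC | Signal: Immunofluorescence imaging | Read-out: Percent E-selectin-positive cells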
# FGF22 binding-1: binders of recombinant human FGF22 by thermal shift; Q9HCT0; SYPRO orange fluorescence; percent of sucrose octasulfate shift, DMSO zero; activity (Tm shift, normalised), % at 9.99 µM; actives 1.5% (n = 340,000); AID 651658;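 active = mean Tm shift, scaled 0 neutral to 100 positive control, at about 1.3% or above, every replicate too, limit read from the data; inconclusive = no clear call, values can overlap the other calls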
# FGF22 binding-2: FGF22 (human) binding in thermal shift. recombinant FGF22 thermal shift, SYPRO orange fluorescence. shares compounds with FGF22 binding-1. thermal shift activity, °C (ΔTm) at 38 µM. actives 2% (n = 1,000);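 active = fitted rise in melting shift crosses a set limit at or below the top valid dose tested; inconclusive = flat fit at mid-level activity, or a poor quality fit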
# FGF22 TSA: FGF22 (human) binding by thermal shift; AID 743017; shares compounds with FGF22 binding-1; Tm shift (activity), % at 38 µM; 50 tested, under 10 active; Thermal shift assay, SYPRO orange, melting temperature shift;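 active = compounds whose fitted dose curve of melting temperature shift rises past a set threshold within the tested doses; inconclusive = flat curve at moderate activity, or poor curve fit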
# SYPRO no-protein: shows thermal shift signal without protein, FGF22 counter-screen; shares compounds with FGF22 binding-1; compound-only SYPRO orange thermal shift counter-screen, no protein; AC50, µM (highest dose often 38 µM); actives 2% (n = 1,000); AID 743019;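 active = rising signal whose fitted curve reaches the 0.54 level within the top valid dose, showing a melting point, actives reach about 13 µM in these data; inactive = the rest, including activity in the opposite direction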; note: value is where the raw curve crosses a fixed level and not half-maximal
# Active calls of the source: *; i = inactive; ? = inconclusive; . = no result given; [ ] = another dose, or the depositor's remark.
SMILES,ERAP1 HTS inh,F508del corr,DENV2 CPE,E-selectin induc,FGF22 binding-1,FGF22 binding-2,SYPRO no-protein,others
Cc1ccc(-c2ccc([C@H]3[C@@H](CO)N4C(=O)CN(C(=O)c5ccc(F)cc5)C[C@@H]34)cc2)cc1,0.7,-2.1,15.9,-0.2,1.8*,0.118,i,
O=C(C[C@@H]1CC[C@H]2[C@@H](COC[C@@H](O)CN2S(=O)(=O)c2cccc(F)c2)O1)Nc1ccccc1,.,0.4,-2.0,0.2,2.3*,-1.06,i,
CCS(=O)(=O)N1N=C(c2cccc(NS(C)(=O)=O)c2)CC1c1ccccc1 (stereo unspecified),0.6,-0.4,-2.2,.,-0.4,.,.,
c1ccc(-c2cc3nc(NCc4ccc5c(c4)OCO5)ccn3n2)cc1,-2.2,-0.2,10.4,.,34.6*,0.104,i,
Cc1cc(C(=O)N/N=C/c2c[nH]c3ccccc23)cs1,-3.6,.,10.2,1.9,2.7*,.,i,FGF22 TSA=0.1
C(=C\c1ccccc1)/CN1CCN(Cc2ccc3c(c2)OCO3)CC1,1.6,-0.2,-1.4,.,-0.1,.,.,
COc1ccc2c3c([nH]c2c1)[C@H](CO)N(C(=O)c1cccnc1)CC31CCN(C(=O)c2cccnc2)CC1,0.9,0.7,10.0,0.6,0.0,.,.,
CS(=O)(=O)N1CCC2(CC1)OCCN2S(=O)(=O)c1ccccc1,-1.3,-0.2,-1.6,3.9,-0.1,.,.,
CCc1nnc(NS(=O)(=O)c2ccc(NC(=O)c3ccc(Br)cc3)cc2)s1,-0.4,-6.4,-7.4,.,1.6*,0.019,i,
COc1cccc(S(=O)(=O)N2C[C@@H](O)COC[C@@H]3O[C@@H](CC(=O)Nc4ccccc4)CC[C@H]32)c1,-2.3,-2.1,9.1,0.0,1.3*,-0.236[42 µM],i,
C[C@H](CO)N1C[C@H](C)[C@H](CN(C)C(=O)Nc2ccc3c(c2)OCO3)Oc2ccc(NC(=O)Nc3ccc4c(c3)OCO4)cc2C1=O,-4.0,0.1,-13.3,-0.2,-0.1,.,.,
COc1cccc(CNC(=O)C2(C)CCCCN2C)c1 (stereo unspecified),-4.6,-1.7,-6.2,0.0,2.6*,-0.101,i,
O=C(NN=Cc1ccc(O)cc1)c1ccccc1NS(=O)(=O)c1cccs1,-7.4,-1.9,8.7,0.8,1.8*,0.025,i,
Cc1cc(C(=O)Nc2cccc3c2O[C@@H](CN(C)C(=O)NC2CCCCC2)[C@@H](C)CN([C@H](C)CO)C3=O)n(C)n1,0.9,0.0,15.8,0.0,31.9*,0.009,i,
Cn1ncc2c(Nc3ccc(Cl)c(Cl)c3)ncnc21,-0.1,0.5,-5.4,.,9.1*,0.147,i,
O=[N+]([O-])c1ccc2oc(/C=C/c3ccc(O)cc3)nc2c1,-2.3,-0.7,1.5,0.6,1.8*,0.074,i,
COc1cccc(NC(=O)N(C)C[C@@H]2Oc3cc(-c4ccccc4F)ccc3S(=O)(=O)N([C@H](C)CO)C[C@H]2C)c1,4.4,-1.6,-8.6,-0.5,-0.3,.,.,
C[C@H]1CN([C@@H](C)CO)C(=O)c2cc(C#CCN(C)C)cnc2O[C@@H]1CN(C)C(=O)Nc1ccccc1F,0.2,-1.7,-4.6,-0.2,0.2,.,.,
Cc1ccc(S(=O)(=O)N2C[C@@H](O)COC[C@@H]3O[C@@H](CC(=O)NCc4ccc(Cl)c(Cl)c4)CC[C@H]32)cc1,0.0,3.3,-8.7,0.0,1.4*,0.101[42 µM],i,FGF22 TSA=-0.2
CCS(=O)(=O)N1CCCCN2[C@H](C1)[C@@H](c1ccc(C#CC(C)(C)O)cc1)[C@@H]2CO,3.5,2.9,1.5,-0.1,0.2,.,.,
O=C(C[C@@H]1CC[C@@H](NC(=O)Nc2cc(F)ccc2F)[C@H](CO)O1)NCCCN1CCOCC1,2.8,-5.5,5.0,0.5,38.6*,0.233[42 µM],i,
CCCNC(=O)N(C)C[C@H]1Oc2ncc(C#Cc3ccncc3)cc2C(=O)N([C@H](C)CO)C[C@@H]1C,1.0,-0.5,-7.2,-2.0,0.0,.,.,
C[C@@H]1CN([C@H](C)CO)S(=O)(=O)c2ccc(C3=CCCC3)cc2O[C@@H]1CN(C)C(=O)Nc1ccc2c(c1)OCO2,-2.8,-2.4,16.8,0.8,1.2*,-0.492,i,
C[C@H]1CN([C@@H](C)CO)S(=O)(=O)c2ccc(/C=C/c3ccccc3)cc2O[C@@H]1CN(C)Cc1ccc(C(=O)O)cc1,0.4,0.7,-6.7,0.5,1.6*,0.062[42 µM],i,
CC(=O)N(C)C[C@@H]1Oc2ncc(C#Cc3ccccn3)cc2C(=O)N([C@@H](C)CO)C[C@H]1C,1.1,-2.9,-4.3,0.1,-0.4,.,.,
SMILES,ERAP1 HTS inh,F508del corr,DENV2 CPE,E-selectin induc,FGF22 binding-1,FGF22 binding-2,SYPRO no-protein,others
Oc1cc(O)cc(C=Cc2ccc(O)c(O)c2)c1,31.1*,-0.2,-0.9,-0.1,2.0*,0.073,i,
S=C(Nc1ccc(N2CCOCC2)cc1)Nc1ccc2snnc2c1,-0.2,-1.2,1.9,.,1.6*,-0.226,i,
CC(=O)NC(Cc1c[nH]c2ccccc12)C(=O)NCCc1ccccn1 (stereo unspecified),-1.0,0.9,-0.8,45.7*,1.6*,0.195,i,
C[C@@H]1CN([C@@H](C)CO)C(=O)Cc2cc(NC(=O)NC3CCCCC3)ccc2O[C@H]1CN(C)C(=O)Nc1ccccc1,0.6,-0.9,4.8,0.0,-0.2,.,.,
O=C(N/N=C/c1c[nH]c2ccc(Br)cc12)c1ccc2c(c1)OCO2,19.6,3.5,7.3,3.1,2.5*,0.077,i,
C/C=C/c1ccc2c(c1)O[C@H](CN(C)C(=O)C1CCC1)[C@H](C)CN([C@@H](C)CO)S2(=O)=O,.,0.2,.,0.4,.,.,.,
COc1ccc(S(=O)(=O)N[C@@H]2C=C[C@H](CC(=O)NCCc3ccccc3)O[C@@H]2CO)cc1,-0.7,-0.6,-0.7,0.9,1.4*,0.093[42 µM],i,
Cc1c(CCC(=O)NCCCN2CCCC2=O)c(=O)oc2c(C)c(O)ccc12,.,2.1,?,.,-0.2,.,.,
C=C1[C@@H](O)[C@H](Cc2ccccc2)N(Cc2ccccc2Br)S1(=O)=O,-3.3,3.1,3.1,4.4,1.4*,0.119,i,
O=C(c1cccc(F)c1)N1CC[C@@H]2[C@@H](CO)Nc3ccc(C#Cc4ccccc4)cc3[C@@H]21,-3.2,-0.6,-4.6,0.6,.,.,.,
O=S1(=O)N=C(N(Cc2cccs2)c2ccc(O)cc2)c2ccccc21,5.2,-2.1,3.7,.,1.4*,.,i,FGF22 TSA=0.2
